For series [1], the system named is Splenocyte. The series is described as follows: Immunomodulatory activity in C57BL/6 mouse splenocytes bearing TLR7 receptor assessed as IL6 release at 100 ug/ml after 24 hrs by ELISA. The format is functional, cell-based. In outline: (§1)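 C57BL/6 splenocytes in RPMI 1640 with 10% FBS, penicillin/streptomycin, 2 mM L-glutamine, plated at 5 × 10^6 cells/mL; compounds in PBS added, 37 °C for 24 h. Supernatant IL-12 and IL-6 by ELISA; representative of three independent experiments.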
(In general: ELISA stands for enzyme-linked immunosorbent assay.)

Series [2] can be described thus: Metabolic stability in human serum assessed as full length product remaining after 10 mins by HPLC. The note with it: read-out: Stability. In kind it is ADME, cell-free. The method, boiled down: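 About 0.5 A260 units compound in 1% human serum in PBS, 37 °C; aliquot taken at 10 min, analysed by anion-exchange HPLC for percent intact full-length product.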
Series [3] has as its target T1, Toll-like receptor 8 (Homo sapiens) (UniProt Q9NR97).
T1 sequence (whole entry): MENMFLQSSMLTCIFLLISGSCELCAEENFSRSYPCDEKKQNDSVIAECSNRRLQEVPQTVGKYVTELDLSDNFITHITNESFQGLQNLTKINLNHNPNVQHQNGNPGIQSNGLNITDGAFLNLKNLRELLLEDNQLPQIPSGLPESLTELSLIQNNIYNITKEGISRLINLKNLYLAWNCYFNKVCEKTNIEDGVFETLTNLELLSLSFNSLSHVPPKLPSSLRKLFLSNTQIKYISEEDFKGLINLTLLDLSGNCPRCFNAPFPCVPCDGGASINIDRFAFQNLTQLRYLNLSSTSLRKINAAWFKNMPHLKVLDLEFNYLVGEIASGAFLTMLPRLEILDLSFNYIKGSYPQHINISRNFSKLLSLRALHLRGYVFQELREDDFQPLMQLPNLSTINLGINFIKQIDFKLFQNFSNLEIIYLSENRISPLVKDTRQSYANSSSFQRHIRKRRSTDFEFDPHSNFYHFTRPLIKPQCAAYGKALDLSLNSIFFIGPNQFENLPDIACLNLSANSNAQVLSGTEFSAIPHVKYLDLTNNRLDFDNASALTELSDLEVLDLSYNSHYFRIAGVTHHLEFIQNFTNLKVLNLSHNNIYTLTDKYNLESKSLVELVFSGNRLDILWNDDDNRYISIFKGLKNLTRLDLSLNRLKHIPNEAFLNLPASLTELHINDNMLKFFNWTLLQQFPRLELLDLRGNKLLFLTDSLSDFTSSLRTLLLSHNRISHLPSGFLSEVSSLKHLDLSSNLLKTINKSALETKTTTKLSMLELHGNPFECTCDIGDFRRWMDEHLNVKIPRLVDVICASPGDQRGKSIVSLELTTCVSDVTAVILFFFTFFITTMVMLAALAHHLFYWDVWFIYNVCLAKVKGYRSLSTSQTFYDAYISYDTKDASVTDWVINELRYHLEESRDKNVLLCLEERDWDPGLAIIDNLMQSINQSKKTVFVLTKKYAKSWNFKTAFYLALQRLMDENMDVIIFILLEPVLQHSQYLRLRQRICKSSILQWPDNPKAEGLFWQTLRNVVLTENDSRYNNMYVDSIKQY
The series is described as follows: Activation of human TLR8 expressed in HEK293XL assessed as fold induction of NF-kappaB activity at 50 ug/ml after 18 hrs by reporter gene assay relative to control. The method, boiled down:
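HEK293 cells stably expressing human TLR7 or TLR8, transiently transfected with SEAP reporter plasmid; medium replaced, SIMRA compounds added, 18 h incubation. Supernatant SEAP measured by QuantiBlue; expressed as fold increase in NF-κB activity over PBS control. Tabulated data at 50 μg/mL, representative of three independent experiments.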

Series [4] deals with T2, Toll-like receptor 9 (Mus musculus) (UniProt Q9EQU3).
T2 sequence (whole entry): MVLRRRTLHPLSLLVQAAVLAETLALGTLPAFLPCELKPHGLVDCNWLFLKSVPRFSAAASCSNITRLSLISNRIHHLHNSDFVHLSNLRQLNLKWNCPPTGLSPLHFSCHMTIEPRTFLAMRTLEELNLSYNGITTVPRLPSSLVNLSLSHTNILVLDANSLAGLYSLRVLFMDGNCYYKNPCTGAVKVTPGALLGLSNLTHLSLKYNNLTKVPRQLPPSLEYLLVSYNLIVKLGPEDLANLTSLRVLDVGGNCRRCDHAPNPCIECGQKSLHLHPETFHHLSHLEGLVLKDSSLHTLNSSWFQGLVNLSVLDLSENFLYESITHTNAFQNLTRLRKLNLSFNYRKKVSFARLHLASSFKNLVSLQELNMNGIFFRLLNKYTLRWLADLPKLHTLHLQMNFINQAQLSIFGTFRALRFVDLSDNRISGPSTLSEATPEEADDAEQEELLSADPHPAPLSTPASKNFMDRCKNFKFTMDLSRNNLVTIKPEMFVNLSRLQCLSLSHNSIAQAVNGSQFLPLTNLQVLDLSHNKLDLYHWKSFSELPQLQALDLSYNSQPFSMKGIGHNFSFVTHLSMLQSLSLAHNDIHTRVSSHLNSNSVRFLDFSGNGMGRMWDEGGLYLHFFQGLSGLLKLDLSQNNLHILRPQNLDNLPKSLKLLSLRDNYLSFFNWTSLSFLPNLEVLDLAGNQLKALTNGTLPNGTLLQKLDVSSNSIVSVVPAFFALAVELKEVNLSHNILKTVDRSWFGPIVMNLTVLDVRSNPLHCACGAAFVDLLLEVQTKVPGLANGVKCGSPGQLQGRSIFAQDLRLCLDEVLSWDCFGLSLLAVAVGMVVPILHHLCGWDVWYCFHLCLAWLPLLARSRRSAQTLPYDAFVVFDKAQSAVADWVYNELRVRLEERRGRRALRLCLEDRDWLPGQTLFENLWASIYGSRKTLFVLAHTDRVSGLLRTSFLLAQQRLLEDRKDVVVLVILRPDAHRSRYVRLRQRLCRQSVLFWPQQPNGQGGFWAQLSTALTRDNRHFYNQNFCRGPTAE
The series is described as follows: Activation of mouse TLR9 expressed in HEK293 assessed as induction of NF-kappaB activity reporter gene assay. In kind it is cell-based. For orientation: A reporter such as luciferase makes a cellular process visible.

Series [5] addresses Toll-like receptor 3 (Homo sapiens) (UniProt O15455). The series is described as follows: Activation of human TLR3 expressed in HEK293 assessed as induction of NF-kappaB activity reporter gene assay. The format is cell-based.
The test system of series [6] is Splenocyte. The series is described as follows: Immunomodulatory activity in C57BL/6 mouse splenocytes bearing TLR7 receptor assessed as IL12 release at 100 ug/ml after 24 hrs by ELISA. In kind it is functional, cell-based. In outline:
as §1

Molecules are shown by their SMILES. The source made the active and inactive calls. The rule behind the calls is not given here.

Chain of Toll-like receptor 3 (Homo sapiens) (O15455 whole entry): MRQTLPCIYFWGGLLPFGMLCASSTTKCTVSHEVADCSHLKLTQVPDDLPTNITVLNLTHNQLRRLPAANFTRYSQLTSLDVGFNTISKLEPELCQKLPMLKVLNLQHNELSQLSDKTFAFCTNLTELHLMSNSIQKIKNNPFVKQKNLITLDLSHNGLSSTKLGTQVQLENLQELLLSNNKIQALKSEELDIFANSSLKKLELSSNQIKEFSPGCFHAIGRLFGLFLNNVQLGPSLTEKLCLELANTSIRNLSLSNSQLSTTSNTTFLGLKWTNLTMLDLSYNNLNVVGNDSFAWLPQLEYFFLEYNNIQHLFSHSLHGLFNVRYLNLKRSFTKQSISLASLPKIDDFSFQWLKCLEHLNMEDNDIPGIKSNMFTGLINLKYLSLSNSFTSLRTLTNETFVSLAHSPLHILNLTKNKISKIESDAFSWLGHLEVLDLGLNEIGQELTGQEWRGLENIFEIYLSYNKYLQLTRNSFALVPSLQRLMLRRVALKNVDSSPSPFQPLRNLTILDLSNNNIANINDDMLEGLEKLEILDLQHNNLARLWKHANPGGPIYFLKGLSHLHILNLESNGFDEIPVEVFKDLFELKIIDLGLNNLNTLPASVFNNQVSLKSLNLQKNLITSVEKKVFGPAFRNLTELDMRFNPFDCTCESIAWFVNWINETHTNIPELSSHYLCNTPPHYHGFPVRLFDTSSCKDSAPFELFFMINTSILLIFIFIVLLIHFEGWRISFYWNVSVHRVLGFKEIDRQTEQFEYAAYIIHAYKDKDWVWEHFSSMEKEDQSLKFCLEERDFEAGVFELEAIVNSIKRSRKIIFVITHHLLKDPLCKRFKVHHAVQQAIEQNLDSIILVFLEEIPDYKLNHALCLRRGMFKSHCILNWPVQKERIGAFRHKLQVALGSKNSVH

For the molecule `Nc1ccn([C@@H]2O[C@H](COP(=O)(S)O[C@H]3[C@@H](O)[C@H](n4cnc5c(N)ncnc54)O[C@@H]3COP(=O)(S)O[C@H]3[C@@H](O)[C@H](n4ccc5c(=O)[nH]c(N)nc54)O[C@@H]3COP(=O)(S)O[C@H]3[C@@H](O)[C@H](n4ccc(=O)[nH]c4=O)O[C@@H]3COP(=O)(S)O[C@H]3[C@@H](O)[C@H](n4ccc(=O)[nH]c4=O)O[C@@H]3COP(=O)(S)O[C@H]3[C@@H](O)[C@H](n4cnc5c(N)ncnc54)O[C@@H]3COP(=O)(S)O[C@H]3[C@@H](O)[C@H](n4cnc5c(N)ncnc54)O[C@@H]3CO)[C@@H](OP(=O)(S)OC[C@H]3O[C@@H](n4ccc5c(=O)[nH]c(N)nc54)[C@H](O)[C@@H]3OP(=O)(S)OC[C@H]3O[C@@H](n4ccc(N)nc4=O)[C@H](O)[C@@H]3OP(=O)(S)OC[C@H]3O[C@@H](n4ccc(=O)[nH]c4=O)[C@H](O)[C@@H]3OP(=O)(S)OC[C@H]3O[C@@H](n4ccc5c(=O)[nH]c(N)nc54)[C@H](O)[C@@H]3OP(=O)(S)OCC(O)COP(=O)(S)O[C@H]3[C@@H](O)[C@H](n4ccc5c(=O)[nH]c(N)nc54)O[C@@H]3COP(=O)(S)O[C@H]3[C@@H](O)[C@H](n4ccc(=O)[nH]c4=O)O[C@@H]3COP(=O)(S)O[C@H]3[C@@H](O)[C@H](n4ccc(N)nc4=O)O[C@@H]3COP(=O)(S)O[C@H]3[C@@H](O)[C@H](n4ccc5c(=O)[nH]c(N)nc54)O[C@@H]3COP(=O)(S)O[C@H]3[C@@H](O)[C@H](n4ccc(N)nc4=O)O[C@@H]3COP(=O)(S)O[C@H]3[C@@H](O)[C@H](n4cnc5c(N)ncnc54)O[C@@H]3COP(=O)(S)O[C@H]3[C@@H](O)[C@H](n4ccc5c(=O)[nH]c(N)nc54)O[C@@H]3COP(=O)(S)O[C@H]3[C@@H](O)[C@H](n4ccc(=O)[nH]c4=O)O[C@@H]3COP(=O)(S)O[C@H]3[C@@H](O)[C@H](n4ccc(=O)[nH]c4=O)O[C@@H]3COP(=O)(S)O[C@H]3[C@@H](O)[C@H](n4cnc5c(N)ncnc54)O[C@@H]3COP(=O)(S)O[C@H]3[C@@H](O)[C@H](n4cnc5c(N)ncnc54)O[C@@H]3CO)[C@H]2O)c(=O)n1` (some centres not stated), the outcome in the series with Splenocyte [1] and with Splenocyte [6] was Active. Also, the remaining at 10 min in series [2] was 82%. For the same molecule, the fold change (FC) in series [3] came out at 0.2. In addition, the outcome in series [4] and in series [5] was inactive.

On to `Nc1ccn([C@@H]2O[C@H](COP(=O)(S)O[C@H]3[C@@H](O)[C@H](n4cnc5c(N)ncnc54)O[C@@H]3CO)[C@@H](OP(=O)(S)OC[C@H]3O[C@@H](n4ccc(=O)[nH]c4=O)[C@H](O)[C@@H]3OP(=O)(S)OC[C@H]3O[C@@H](n4ccc(=O)[nH]c4=O)[C@H](O)[C@@H]3OP(=O)(S)OC[C@H]3O[C@@H](n4ccc5c(=O)[nH]c(N)nc54)[C@H](O)[C@@H]3OP(=O)(S)OC[C@H]3O[C@@H](n4cnc5c(N)ncnc54)[C@H](O)[C@@H]3OP(=O)(S)OC[C@H]3O[C@@H](n4ccc(N)nc4=O)[C@H](O)[C@@H]3OP(=O)(S)OC[C@H]3O[C@@H](n4ccc(=O)[nH]c4=O)[C@H](O)[C@@H]3OP(=O)(S)OC[C@H]3O[C@@H](n4ccc(=O)[nH]c4=O)[C@H](O)[C@@H]3OP(=O)(S)OC[C@H]3O[C@@H](n4ccc5c(=O)[nH]c(N)nc54)[C@H](O)[C@@H]3OP(=O)(S)OC[C@H]3O[C@@H](n4cnc5c(N)ncnc54)[C@H](O)[C@@H]3OP(=O)(S)OCC(O)COP(=O)(S)O[C@H]3[C@@H](O)[C@H](n4cnc5c(N)ncnc54)O[C@@H]3COP(=O)(S)O[C@H]3[C@@H](O)[C@H](n4ccc5c(=O)[nH]c(N)nc54)O[C@@H]3COP(=O)(S)O[C@H]3[C@@H](O)[C@H](n4ccc(=O)[nH]c4=O)O[C@@H]3COP(=O)(S)O[C@H]3[C@@H](O)[C@H](n4ccc(=O)[nH]c4=O)O[C@@H]3COP(=O)(S)O[C@H]3[C@@H](O)[C@H](n4ccc(N)nc4=O)O[C@@H]3COP(=O)(S)O[C@H]3[C@@H](O)[C@H](n4cnc5c(N)ncnc54)O[C@@H]3COP(=O)(S)O[C@H]3[C@@H](O)[C@H](n4ccc5c(=O)[nH]c(N)nc54)O[C@@H]3COP(=O)(S)O[C@H]3[C@@H](O)[C@H](n4ccc(=O)[nH]c4=O)O[C@@H]3COP(=O)(S)O[C@H]3[C@@H](O)[C@H](n4ccc(=O)[nH]c4=O)O[C@@H]3COP(=O)(S)O[C@H]3[C@@H](O)[C@H](n4ccc(N)nc4=O)O[C@@H]3COP(=O)(S)O[C@H]3[C@@H](O)[C@H](n4cnc5c(N)ncnc54)O[C@@H]3CO)[C@H]2O)c(=O)n1` (some centres not stated), for which the outcome with Splenocyte [1] and in the series with Splenocyte [6] was Active. In series [2], the remaining at 10 min is 87%. Further, the fold change (FC) in series [3] came to 1.4. In addition, the result in series [4] and in series [5] was inactive.

Values taken from ChEMBL document CHEMBL1154352, “Toll-like receptor 7 selective synthetic oligoribonucleotide agonists: synthesis and structure-activity relationship studies” (J Med Chem, 2009).
